# Experimental data from ChEMBL document CHEMBL5674876, “Epigenetic Activation of Pro-angiogenic Signaling Pathways in Human Endothelial Progenitors Increases Vasculogenesis” (Stem Cell Reports, 2017).
# Active and inactive are the calls of the source. The calls are words filed in the database; no cut-off is given here.
# Key:
# HUVEC [1] = assay: Effect on pro-angiogenic property in human umbilical cord derived endothelial colony forming cells assessed as increase in AKT protein phosphorylation by Western blotting analysis; type: functional, cell-based
# [2] = system: Umbilical cord derived endothelial colony forming cell; assay: Activation of WNT pro-angiogenic pathway in human umbilical cord derived endothelial colony forming cells by measuring DKK3 level at 5 uM for 72 hrs in presence of panobinostat for 2 hrs by qRT-PCR analysis; type: cell-based; details: filed as activator
# [3] = system: Umbilical cord derived endothelial colony forming cell; assay: Activation of WNT pro-angiogenic pathway in human umbilical cord derived endothelial colony forming cells by measuring TCF7L1 level in presence of panobinostat by qRT-PCR analysis; type: cell-based; details: filed as activator
# [4] = system: Umbilical cord derived endothelial colony forming cell; assay: Activation of WNT pro-angiogenic pathway in human umbilical cord derived endothelial colony forming cells by measuring FZD2 level in presence of panobinostat by qRT-PCR analysis; type: cell-based; details: filed as activator
# [5] = biological target: DNA (cytosine-5)-methyltransferase 1 (Homo sapiens) (UniProt P26358); assay: Inhibition of DNMT1 in human umbilical cord derived endothelial colony forming cells assessed as decrease in protein level by Western blotting analysis; type: cell-based; details: Umbilical cord derived endothelial colony forming cell
# HUVEC [6] = assay: Effect on pro-angiogenic property in human umbilical cord derived endothelial colony forming cells assessed as increase in ANGPT2 level by qRT-PCR analysis; type: functional, cell-based
# Mus musculus [7] = species on record: Mus musculus; assay: Effect on restoration of blood flow in athymic nude CD1 hindlimb ischemia mouse model in presence of panobinostat for 28 days by laser doppler perfusion imaging analysis; type: functional, organism-based; details: time 28.0 day
# Summary of the method: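 Left femoral artery ligated in 8-week-old female athymic nude CD1 mice; 5 × 10^5 ECFCs pretreated with the combination or vehicle, in 50 μL PBS, given as two intramuscular injections into adductor muscle after skin closure. Perfusion measured by laser Doppler pre-op, day 0 and later days; ischemic/non-ischemic ratio, n = 7–8 mice to day 14, 3–4 to day 28.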
# [8] = system: Umbilical cord derived endothelial colony forming cell; assay: Activation of WNT pro-angiogenic pathway in human umbilical cord derived endothelial colony forming cells by measuring JAG1 level in presence of panobinostat by qRT-PCR analysis; type: cell-based; details: filed as activator
# HUVEC [9] = assay: Effect on pro-angiogenic property in human umbilical cord derived endothelial colony forming cells assessed as increase in ERK1 protein phosphorylation by Western blotting analysis; type: functional, cell-based
# [10] = system: Umbilical cord derived endothelial colony forming cell; assay: Activation of WNT pro-angiogenic pathway in human umbilical cord derived endothelial colony forming cells by measuring WNT5A level in presence of panobinostat by qRT-PCR analysis; type: cell-based; details: filed as activator
# HUVEC [11] = assay: Effect on pro-angiogenic property in human umbilical cord derived endothelial colony forming cells assessed as increase in DLL4 level in presence of panobinostat by qRT-PCR analysis; type: functional, cell-based
# HUVEC [12] = assay: Resistance to induction of cell apoptosis in human umbilical cord derived endothelial colony forming cells in presence of panobinostat by annexin V staining analysis; type: functional, cell-based
# Summary of the method: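 ECFCs were pretreated with the epigenetic drugs or vehicle and kept in serum-containing EGM-2. Apoptosis was scored by flow cytometry after annexin V and 7-AAD staining. Values are expressed as percentage of vehicle-treated control, mean ±SEM, three independent experiments each in duplicate.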
# HUVEC [13] = assay: Effect on pro-angiogenic property in human umbilical cord derived endothelial colony forming cells assessed as increase in KDR level in presence of panobinostat by qRT-PCR analysis; type: functional, cell-based
# [14] = system: Umbilical cord derived endothelial colony forming cell; assay: Inhibition of H3K9 methyltransferase G9a in human umbilical cord derived endothelial colony forming cells assessed as decrease in protein level by Western blotting analysis; type: cell-based
# Summary of the method: (§1)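 Cord-blood ECFCs were treated with an EZH2 inhibitor at 5 μM for 72 hr, then an HDAC inhibitor at 10 nM for 2 hr, or with vehicle. Levels of the epigenetic enzymes were read by western blot, with tubulin as loading control.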
# HUVEC [15] = assay: Effect on human umbilical cord derived endothelial colony forming cells assessed as reversal of increase in H3K4me3 level in presence of panobinostat measured after 24 hrs of drug removal by qRT-PCR analysis; type: functional, cell-based
# HUVEC [16] = assay: Effect on pro-angiogenic property in human umbilical cord derived endothelial colony forming cells assessed as formation of capillary network on matrigel at 5 uM for 72 hrs in presence of panobinostat; type: functional, cell-based
# Summary of the method: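 Drug- or vehicle-pretreated ECFCs seeded at 5,000 cells/well on phenol-red-free growth-factor-reduced Matrigel in duplicate; after 24 hr stained with 5 μg/mL calcein 5 min at 37°C, imaged at 2.5×. Total tube length expressed as percentage of vehicle control ±SEM, three independent experiments.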
# Mus musculus [17] = assay: In vivo upregulation of pro-angiogneic pathway in athymic nude CD1 hindlimb ischemia mouse model in presence of panobinostat treated for 28 days; type: functional, organism-based; details: time 28.0 day
# [18] = system: Umbilical cord derived endothelial colony forming cell; assay: Activation of WNT pro-angiogenic pathway in human umbilical cord derived endothelial colony forming cells by measuring EGR1 level in presence of panobinostat by qRT-PCR analysis; type: cell-based; details: filed as activator
# HUVEC [19] = assay: Effect on pro-angiogenic property in human umbilical cord derived endothelial colony forming cells assessed as increase in HEY2 level in presence of panobinostat by qRT-PCR analysis; type: functional, cell-based
# [20] = biological target: Histone-lysine N-methyltransferase EZH2 (Homo sapiens) (UniProt Q15910); assay: Inhibition of EZH2 in human umbilical cord derived endothelial colony forming cells assessed as decrease in H3K27me1 level at 0.01 to 5 uM measured after 24 to 72 hrs by Western blotting analysis; type: cell-based; details: Umbilical cord derived endothelial colony forming cell, dose 0.01-5 µM, time 24-72 hrs
# Summary of the method: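 Human cord-blood ECFC clones, at least three independent, passages 3–6, grown in EGM-2 with 10% FBS. Histone methylation marks were assessed by western blot, with total histone H3 and H4 as loading controls.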
# HUVEC [21] = assay: Downregulation of SEMA3A in human umbilical cord derived endothelial colony forming cells by qRT-PCR analysis; type: functional, cell-based
# [22] = biological target: Histone deacetylase 1 (Homo sapiens) (UniProt Q13547); assay: Inhibition of deacetylase HDAC1 in human umbilical cord derived endothelial colony forming cells assessed as decrease in protein level by Western blotting analysis; type: cell-based; details: Umbilical cord derived endothelial colony forming cell; summary of the method: as §1
# [23] = system: Umbilical cord derived endothelial colony forming cell; assay: Inhibition of H3K27 demethylase UTX in human umbilical cord derived endothelial colony forming cells assessed as decrease in protein level by Western blotting analysis; type: cell-based; summary of the method: as §1
# HUVEC [24] = assay: Effect on pro-angiogenic property in human umbilical cord derived endothelial colony forming cells assessed as increase in VEGFR1 protein level by Western blotting analysis; type: functional, cell-based
# HUVEC [25] = assay: Effect on pro-angiogenic property in human umbilical cord derived endothelial colony forming cells assessed as increase in intracellular CXCR4 protein phosphorylation by Western blotting analysis; type: functional, cell-based
# HUVEC [26] = assay: Effect on human umbilical cord derived endothelial colony forming cells assessed as reversal of decrease in H3 acetylation level in presence of panobinostat measured after 24 hrs of drug removal by qRT-PCR analysis; type: functional, cell-based
# HUVEC [27] = assay: Effect on pro-angiogenic property in human umbilical cord derived endothelial colony forming cells assessed as increase in ERK2 protein phosphorylation by Western blotting analysis; type: functional, cell-based
# HUVEC [28] = assay: Effect on pro-angiogenic property in human umbilical cord derived endothelial colony forming cells assessed as increase in CXCL12 level by qRT-PCR analysis; type: functional, cell-based
# [29] = system: Umbilical cord derived endothelial colony forming cell; assay: Activation of WNT pro-angiogenic pathway in human umbilical cord derived endothelial colony forming cells by measuring FZD7 level in presence of panobinostat by qRT-PCR analysis; type: cell-based; details: filed as activator
# [30] = system: Umbilical cord derived endothelial colony forming cell; assay: Activation of WNT pro-angiogenic pathway in human umbilical cord derived endothelial colony forming cells by measuring WNT11 level in presence of panobinostat by qRT-PCR analysis; type: cell-based; details: filed as activator
# Chain of DNA (cytosine-5)-methyltransferase 1 (Homo sapiens) (P26358 whole entry): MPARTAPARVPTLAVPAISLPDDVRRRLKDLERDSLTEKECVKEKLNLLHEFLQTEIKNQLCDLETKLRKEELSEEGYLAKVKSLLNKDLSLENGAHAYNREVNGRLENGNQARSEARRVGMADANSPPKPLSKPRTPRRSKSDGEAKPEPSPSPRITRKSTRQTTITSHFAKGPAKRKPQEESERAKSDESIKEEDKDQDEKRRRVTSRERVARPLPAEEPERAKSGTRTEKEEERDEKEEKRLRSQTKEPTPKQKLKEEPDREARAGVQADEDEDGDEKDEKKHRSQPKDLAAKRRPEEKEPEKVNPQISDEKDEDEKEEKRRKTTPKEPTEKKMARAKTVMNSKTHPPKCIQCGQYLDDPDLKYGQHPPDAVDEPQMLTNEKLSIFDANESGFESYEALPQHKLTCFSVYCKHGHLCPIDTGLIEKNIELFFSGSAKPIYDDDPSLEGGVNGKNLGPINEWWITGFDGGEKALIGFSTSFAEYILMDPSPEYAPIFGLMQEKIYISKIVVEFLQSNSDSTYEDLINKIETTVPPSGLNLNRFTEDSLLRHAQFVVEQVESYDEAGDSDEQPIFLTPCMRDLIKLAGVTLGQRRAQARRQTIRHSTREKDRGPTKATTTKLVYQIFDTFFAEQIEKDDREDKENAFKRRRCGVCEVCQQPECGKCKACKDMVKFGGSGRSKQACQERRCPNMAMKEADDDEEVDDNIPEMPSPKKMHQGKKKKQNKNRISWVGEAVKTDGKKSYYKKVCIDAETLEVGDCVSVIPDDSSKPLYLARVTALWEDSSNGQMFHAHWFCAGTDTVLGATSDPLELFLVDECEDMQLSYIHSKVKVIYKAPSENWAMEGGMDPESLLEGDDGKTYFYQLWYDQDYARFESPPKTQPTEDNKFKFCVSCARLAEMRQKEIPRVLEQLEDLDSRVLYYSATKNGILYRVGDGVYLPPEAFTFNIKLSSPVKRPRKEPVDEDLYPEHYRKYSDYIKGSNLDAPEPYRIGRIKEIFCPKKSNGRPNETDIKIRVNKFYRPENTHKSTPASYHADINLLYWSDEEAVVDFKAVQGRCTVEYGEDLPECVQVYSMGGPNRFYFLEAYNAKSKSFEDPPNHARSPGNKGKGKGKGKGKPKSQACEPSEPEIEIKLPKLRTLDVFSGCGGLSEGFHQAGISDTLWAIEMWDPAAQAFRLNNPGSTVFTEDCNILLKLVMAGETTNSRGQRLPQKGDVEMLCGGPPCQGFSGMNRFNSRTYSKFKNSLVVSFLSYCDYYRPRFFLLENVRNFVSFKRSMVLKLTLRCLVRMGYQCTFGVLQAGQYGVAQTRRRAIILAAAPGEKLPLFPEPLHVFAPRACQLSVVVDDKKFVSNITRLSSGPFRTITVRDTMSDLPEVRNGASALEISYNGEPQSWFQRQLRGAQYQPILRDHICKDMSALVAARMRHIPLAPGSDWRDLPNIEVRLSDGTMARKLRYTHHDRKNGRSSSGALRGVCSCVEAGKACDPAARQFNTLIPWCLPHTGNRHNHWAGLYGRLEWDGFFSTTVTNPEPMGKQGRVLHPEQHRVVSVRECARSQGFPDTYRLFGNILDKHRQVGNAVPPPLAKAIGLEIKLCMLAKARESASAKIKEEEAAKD
# Chain of Histone-lysine N-methyltransferase EZH2 (Homo sapiens) (Q15910 whole entry, looked up): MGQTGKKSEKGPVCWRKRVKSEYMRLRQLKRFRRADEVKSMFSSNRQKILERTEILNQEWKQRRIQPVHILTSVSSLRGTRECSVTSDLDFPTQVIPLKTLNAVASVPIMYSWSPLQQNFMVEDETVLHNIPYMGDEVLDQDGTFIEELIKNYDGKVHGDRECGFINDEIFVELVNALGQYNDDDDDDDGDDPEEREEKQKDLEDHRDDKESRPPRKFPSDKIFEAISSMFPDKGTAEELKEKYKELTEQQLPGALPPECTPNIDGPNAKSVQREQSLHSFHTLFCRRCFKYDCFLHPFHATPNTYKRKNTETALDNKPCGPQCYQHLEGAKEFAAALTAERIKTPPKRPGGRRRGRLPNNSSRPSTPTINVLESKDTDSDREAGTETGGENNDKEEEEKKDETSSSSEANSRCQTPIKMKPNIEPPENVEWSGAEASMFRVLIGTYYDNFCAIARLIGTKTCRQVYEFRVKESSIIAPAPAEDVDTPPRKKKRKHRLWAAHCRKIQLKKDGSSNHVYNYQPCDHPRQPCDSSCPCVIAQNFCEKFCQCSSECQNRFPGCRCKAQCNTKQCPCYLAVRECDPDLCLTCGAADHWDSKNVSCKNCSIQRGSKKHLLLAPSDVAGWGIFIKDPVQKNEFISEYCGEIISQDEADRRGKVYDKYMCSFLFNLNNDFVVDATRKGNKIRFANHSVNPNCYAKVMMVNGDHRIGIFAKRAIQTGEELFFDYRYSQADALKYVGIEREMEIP
# Chain of Histone deacetylase 1 (Homo sapiens) (Q13547 whole entry): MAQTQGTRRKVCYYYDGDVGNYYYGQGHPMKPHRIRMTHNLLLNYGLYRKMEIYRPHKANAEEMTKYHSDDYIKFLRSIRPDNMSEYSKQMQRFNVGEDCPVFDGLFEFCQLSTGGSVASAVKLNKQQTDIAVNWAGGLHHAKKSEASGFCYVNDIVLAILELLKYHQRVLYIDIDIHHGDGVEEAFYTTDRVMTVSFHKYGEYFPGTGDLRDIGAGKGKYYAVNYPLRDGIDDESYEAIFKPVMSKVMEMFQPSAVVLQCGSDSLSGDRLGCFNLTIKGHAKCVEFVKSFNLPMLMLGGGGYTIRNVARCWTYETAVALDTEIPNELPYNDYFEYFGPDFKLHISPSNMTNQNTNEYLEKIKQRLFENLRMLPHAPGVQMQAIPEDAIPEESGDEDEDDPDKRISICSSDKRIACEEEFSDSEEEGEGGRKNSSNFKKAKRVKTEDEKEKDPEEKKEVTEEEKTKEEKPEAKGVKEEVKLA
compound,measurement,setting,value
CCCc1cc(C)[nH]c(=O)c1CNC(=O)c1cc(-c2ccnc(N3CCN(C)CC3)c2)cc2c1cnn2C(C)C,Activity,HUVEC [1],Active
same,Activity,[2],Active
same,Activity,[3],Active
same,Activity,[4],Active
same,inhibition,[5],inactive
same,Activity,HUVEC [6],Active
same,Activity,Mus musculus [7],Active
same,Activity,[8],Active
same,Activity,HUVEC [9],Active
same,Activity,[10],Active
same,Activity,HUVEC [11],Active
same,Activity,HUVEC [12],Active
same,Activity,HUVEC [13],Active
same,inhibition,[14],inactive
same,Activity,HUVEC [15],Active
same,Activity,HUVEC [16],Active
same,Activity,Mus musculus [17],Active
same,Activity,[18],Active
same,Activity,HUVEC [19],Active
same,inhibition,[20],inactive
same,Activity,HUVEC [21],Active
same,inhibition,[22],inactive
same,inhibition,[23],inactive
same,Activity,HUVEC [24],Active
same,Activity,HUVEC [25],Active
same,Activity,HUVEC [26],Active
same,Activity,HUVEC [27],Active
same,Activity,HUVEC [28],Active
same,Activity,[29],Active
same,Activity,[30],Active
